# Compound activity: PubChem, several laboratories
# Rows were chosen to be rich in hits. Some 5.4% of all compounds tested hit in one or more screens of this group.
# Mdm2 MdmX PPI: disrupts the human Mdm2-MdmX interaction. O15151+Q00987. SaOS-2 split-luciferase Mdm2/MdmX complementation, luminescence. inhibition, % at 8 µM. 330,000 compounds, 3% hits;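 active means inhibition of at least 50% at 8 µM in the primary screen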
# Target sequence (O15151 whole entry, looked up): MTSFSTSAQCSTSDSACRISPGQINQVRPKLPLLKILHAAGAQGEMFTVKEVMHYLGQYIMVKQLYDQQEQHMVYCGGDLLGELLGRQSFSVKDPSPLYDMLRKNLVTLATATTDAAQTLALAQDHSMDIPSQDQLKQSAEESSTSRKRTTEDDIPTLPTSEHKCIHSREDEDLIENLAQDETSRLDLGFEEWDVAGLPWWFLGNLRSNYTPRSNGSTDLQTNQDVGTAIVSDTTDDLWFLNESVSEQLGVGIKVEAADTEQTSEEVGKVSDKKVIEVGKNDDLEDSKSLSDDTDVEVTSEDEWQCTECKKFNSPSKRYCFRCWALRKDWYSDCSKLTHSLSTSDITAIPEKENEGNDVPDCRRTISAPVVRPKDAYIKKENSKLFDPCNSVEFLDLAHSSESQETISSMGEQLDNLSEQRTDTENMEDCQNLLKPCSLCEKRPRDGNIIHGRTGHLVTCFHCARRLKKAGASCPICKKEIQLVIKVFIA
# Target sequence (Q00987 whole entry, looked up): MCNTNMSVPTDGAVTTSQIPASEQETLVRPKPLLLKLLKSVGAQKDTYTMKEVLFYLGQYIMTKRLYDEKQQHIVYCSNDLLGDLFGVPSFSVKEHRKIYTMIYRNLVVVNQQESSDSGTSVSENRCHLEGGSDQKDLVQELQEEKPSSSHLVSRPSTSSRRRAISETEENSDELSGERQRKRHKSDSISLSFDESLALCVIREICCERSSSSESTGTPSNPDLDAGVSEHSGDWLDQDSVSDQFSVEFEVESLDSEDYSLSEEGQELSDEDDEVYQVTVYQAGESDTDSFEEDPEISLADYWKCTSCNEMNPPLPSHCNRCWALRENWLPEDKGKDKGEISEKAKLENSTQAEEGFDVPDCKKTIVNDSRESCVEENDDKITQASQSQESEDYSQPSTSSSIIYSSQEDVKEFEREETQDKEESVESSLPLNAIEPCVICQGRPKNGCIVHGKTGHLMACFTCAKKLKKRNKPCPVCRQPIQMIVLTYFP
# CSC inhib: blocks cancer stem cells; cancer stem cell-like cells viability, luminescence; 300,000 compounds, 1.1% hits; inhibition, % at 7.5 µM; AID 2717; in the data active means inhibition above about 75%; tested in HMLE shEcad cells
# SKKanGAS inh: inhibitors of SKKanGAS S. pyogenes growth in kanamycin (SK-promoter or general growth effect) | inhibition, % at 7.5 µM | BacTiter-Glo, 6 h | AID 1662 | 300,000 compounds, 1.3% hits;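 active means mean replicate score, as percent of positive control median, at least 50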;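 further: strain carries kanamycin resistance gene driven by streptokinase promoter and grows in 40 µg/ml kanamycin; loss of luminescence reflects streptokinase promoter inhibition or plain growth inhibition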
# T cruzi repl: blocks replication of Trypanosoma cruzi. T. cruzi beta-gal in NIH3T3, luminescence, 90 h. inhibition, % (no concentration beside the values). 300,000 compounds, 1.4% hits;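 active means mean inhibition across valid replicates above about 55%, limit read from the data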;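 further: signal also drops with host cell toxicity which is not excluded here; higher percent means less beta-gal luminescence so fewer parasites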
#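 System: mouse NIH/3T3 fibroblasts infected with β-gal-expressing T. cruzi Tulahuen C4 / Input: NIH/3T3 cells, 5,000 per well / Buffer or medium: Low-serum DMEM with 2% FBS / Probe or stimulus: 5000 reporter trypomastigotes per well / Schedule: ≥90 h infection period, 3 h prior cell attachment / Measured by: GalScreen luminescence, 60 min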
# aSyn 5UTR inh: 5' untranslated region of α-synuclein, MLPCN primary screen | alpha-synuclein 5'UTR reporter, inhibitor activity | inhibition, % (tested at 7.5 µM) | 300,000 compounds, 0.82% hits; in the data active means inhibition above about 60%;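 further: H4 neuroglioblastoma cells stably carrying SNCA 5'UTR luciferase fusion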
# Mdm2-MdmX conf: human Mdm2/MdmX binding inhibition, confirmed. shares compounds with Mdm2 MdmX PPI. luminescent assay. inhibition, % at 8 µM. 10,000 compounds, 55% hits; in the data active means inhibition above about 40%
# Full FLuc ctr: full-length luciferase inhibition in Mdm2/MdmX counter-screen; AID 504607; shares compounds with Mdm2 MdmX PPI; 6,200 compounds, 77% hits; inhibition, % at 8 µM; SaOS-2 full-length luciferase counterscreen, luminescence;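 active means mean inhibition at 8 µM reaching about 37%, which flags the compound as non-specific, limit read from the data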;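 further: p53-null SaOS-2 cells with luciferase driven by a doxycycline-inducible promoter; compound on cells about two nights before reading with doxycycline added after day one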
# Hits are given with their value; 0 = inactive; ? = inconclusive; - = no result shown.
SMILES,Mdm2 MdmX PPI,CSC inhib,SKKanGAS inh,T cruzi repl,aSyn 5UTR inh,Mdm2-MdmX conf,Full FLuc ctr
CCN(C(=O)CSc1nc(-c2cccs2)nc2ccccc12)C1CCS(=O)(=O)C1 (stereo unspecified),0,-,-,-,-,-,-
O=c1cc(O)c2sc3nc(-c4cccnc4)cc(C(F)(F)F)c3c2[nH]1,0,0,0,0,0,-,-
CCN(C(=O)COC(=O)c1ccc(SC)cc1OC)C1CCS(=O)(=O)C1 (stereo unspecified),0,0,-,-,-,-,-
Cc1cccc(NC(=O)C(C)OC(=O)c2ccccc2NS(=O)(=O)c2cc(C)c(C)c([N+](=O)[O-])c2)c1 (stereo unspecified),62,0,0,0,0,0,-
CCCNC(=O)c1ccc2c(=O)c(O)c(-c3ccc(OC)cc3)[nH]c2c1,50.2,0,0,0,87.6,0,-
N/C(=N\OC(=O)c1ccc(F)cc1)c1ccccc1,0,0,0,0,0,-,-
CCOC(=O)c1c(C)[nH]c(C(=O)N/N=C/c2cc([N+](=O)[O-])ccc2O)c1C,56.9,0,80.2,0,0,71.3,55.3
O=C(NC(Cc1ccccc1)C(=O)O)/C(=C/c1ccc(Cl)cc1)NC(=O)c1ccco1 (stereo unspecified),0,0,0,0,0,-,-
Cc1cccc(NC(=O)c2cc(-c3ccc(C)c(C)c3O)n[nH]2)c1,53.4,0,0,0,0,0,-
CCOc1cc(/C=N/NC(=O)Cn2nc([N+](=O)[O-])cc2C)cc(Br)c1OCc1ccccc1F,51,-,0,0,0,0,-
CN(C)CCCN(C(=O)c1ccc2c(c1)OCCO2)c1nc2ccc(Cl)cc2s1,0,0,0,0,0,-,-
CCC(=O)c1cn(CC(=O)Nc2cccc(C)c2)c2ccccc12,0,0,0,0,0,-,-
COC(=O)[C@@]12CCCCN1[C@H](c1ccc(-c3ccc4c(c3)OCO4)cc1)[C@H]1C(=O)N(C)C(=O)[C@H]12,0,-,-,-,-,-,-
COc1ccc(NC(=O)C2CC(=O)N/C(=N/N=C/c3ccccc3)S2)cc1 (stereo unspecified),79,0,0,0,0,59,91
O=C(CCN1C(=O)/C(=C/c2ccccc2Cl)SC1=S)NNC(=O)c1cccnc1,0,0,0,0,0,-,-
O=C(CN1CCCCC1)N/N=C/c1ccc(Cl)cc1,0,0,0,0,0,-,-
CCc1c(C(=O)c2ccc(Cl)cc2)oc2c(C)c3oc(=O)cc(C)c3cc12,59,0,0,0,0,0,-
COc1cccc(/C=N/Nc2nc3ccccc3[nH]2)c1O,61,0,79,0,0,40,61
CCOc1ccc(S(=O)(=O)NCCc2ccccn2)cc1,0,0,-,-,-,-,-
Cc1ccc(C(=O)N/N=C\C=C\c2ccc(Br)cc2)cn1,0,0,0,0,0,-,-
Cc1cccc(NC(=O)c2ccc(CN3CCc4ccccc4C3)cc2)c1C,0,0,0,0,0,-,-
CCN(CC)CCn1c(NC(=O)c2ccc(C)cc2)nc2ccccc21,0,0,0,0,0,-,-
N/C(=N\OC(=O)c1ccc(F)cc1)c1ccc(Br)cc1,51,0,0,0,0,0,-
CC1=NOC(=O)/C1=C\c1ccc(-c2ccccc2Br)o1,-,-,0,0,0,-,-
Cc1ccc(S(=O)(=O)NC(=O)NCc2ccccn2)cc1,0,0,0,0,0,-,-
SMILES,Mdm2 MdmX PPI,CSC inhib,SKKanGAS inh,T cruzi repl,aSyn 5UTR inh,Mdm2-MdmX conf,Full FLuc ctr
Nc1nnnn1/N=C/c1cc(Cl)cc(Cl)c1OCc1ccc(Cl)cc1Cl,81,0,0,0,0,0,-
COc1cc(N)c(Cl)cc1C(=O)OCC(=O)NCC1CCCCC1,0,0,-,-,-,-,-
Cc1nc2ccc(Br)cn2c1C(=O)N/N=C\c1ccc(C(C)C)cc1,57.4,?,0,0,0,47.6,63.9
COc1cc(/C=C2\SC(N)=NC2=O)ccc1O,59.9,-,0,0,0,52.3,57.1
CC(=O)N1CCN(c2cc3c(cc2F)c(=O)c(C(=O)O)cn3C2CC2)CC1,0,0,?,0,0,-,-
C=CCOc1ccc(-c2nc3c(c(=O)[nH]c(=O)n3CCCC)n2C)cc1Br,70.4,0,0,0,0,0,-
COc1ccc(NC(=O)NCCCCc2ccccc2)c(OC)c1,58.1,0,?,0,0,0,-
C[C@@H](CSc1ccccc1)CN1CC[C@H](NC(=O)OCc2ccccc2)CCC1=O,0,0,0,0,0,-,-
